Source: ChEMBL document CHEMBL2146419, “Effects of polyphenol compounds on influenza A virus replication and definition of their mechanism of action” (Bioorg Med Chem, 2012)

Key:
[1] = tested on: MDCK; experiment: Cytotoxicity against dog MDCK cells assessed as loss of cell viability incubated for 24 hrs followed by compound wash out measured after 24 hrs by trypan blue exclusion assay; type: cell-based, Canis lupus familiaris
Outline: (§1)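 Confluent MDCK monolayers plated at 2×10^5/ml were treated after 24 h with compound at 5–40 μg/ml and incubated a further 24 h. Assessed by microscopic examination of morphology, Trypan blue exclusion for viability, and cell counts for multiplication rate.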

[2] = tested on: MDCK; experiment: Cytotoxicity against dog MDCK cells assessed as morphological alterations incubated for 24 hrs followed by compound wash out measured after 24 hrs by microscopic analysis; type: cell-based, Canis lupus familiaris; outline: as §1
[3] = tested on: MDCK; experiment: Cytotoxicity against dog MDCK cells assessed as modification of cell multiplication rate incubated for 24 hrs followed by compound wash out measured after 24 hrs by cell counting analysis; type: cell-based, Canis lupus familiaris; outline: as §1
[4] = tested on: Influenza A virus; experiment: Antiviral activity against Influenza virus A/Puerto Rico/8/34 H1N1 infected in dog MDCK cells incubated at 1 hr post-infection measured after 24 hrs by hemagglutininating unit assay; type: functional, organism-based; settings: A/Puerto Rico/8/1934(H1N1)
Outline: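 MDCK cells infected with PR8; 1 h after adsorption they were washed, and compound (5–20 μg/ml) or DMSO was added and kept on throughout. Virus released into the supernatant was titrated by HAU assay 24 h p.i. Yield is a percentage of control infected cells given 0.02% DMSO. Means of four experiments, each in duplicate.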

[5] = tested on: MDCK; experiment: Cytotoxicity against dog MDCK cells assessed as morphological alterations at 40 ug/mL incubated for 24 hrs followed by compound wash out measured after 24 hrs by microscopic analysis; type: cell-based, Canis lupus familiaris; outline: as §1

Cc1ccc(/C=C/C(=O)c2ccc(O)cc2O)cc1
Activity [1]: Dose-dependent effect | Activity [2]: Dose-dependent effect | Activity [3]: Dose-dependent effect

O=C(/C=C/c1ccc(O)c(O)c1)c1ccc(O)cc1
Activity [1]: Dose-dependent effect | Activity [2]: Dose-dependent effect | Activity [3]: Dose-dependent effect

COc1ccc(/C=C/C(=O)c2ccc(O)cc2O)cc1
Activity [1]: Dose-dependent effect | Activity [2]: Dose-dependent effect | Activity [3]: Dose-dependent effect

O=C(/C=C/c1ccc(O)c(O)c1)c1ccccc1
Activity [1]: Dose-dependent effect | Activity [2]: Dose-dependent effect | Activity [3]: Dose-dependent effect

Nc1cccc(C(=O)/C=C/c2ccc(O)c(O)c2)c1
Activity [1]: Dose-dependent effect | Activity [2]: Dose-dependent effect | Activity [3]: Dose-dependent effect

COc1ccc(C(=O)/C=C/c2ccc(F)cc2)c(O)c1
Activity [1]: Dose-dependent effect | Activity [2]: Dose-dependent effect | Activity [3]: Dose-dependent effect

CCOC(=O)C1C/C(=C\c2ccc(O)c(O)c2)C(=O)/C(=C/c2ccc(O)c(O)c2)C1 (stereo unspecified)
Activity [1]: Dose-dependent effect | Activity [2]: Dose-dependent effect | Activity [3]: Dose-dependent effect

O=C(/C=C/c1cc(O)cc(O)c1)c1ccc(O)cc1
Activity [1]: Dose-dependent effect | Activity [2]: Dose-dependent effect | Activity [3]: Dose-dependent effect

O=C(/C=C/c1ccc(O)cc1)c1cc(O)cc(O)c1
Activity [4]: Dose-dependent effect | Activity [1]: Non-toxic | Activity [2]: Non-toxic | Activity [5]: Toxic | Activity [3]: Non-toxic

O=C(/C=C/c1ccc(Cl)cc1)c1ccccc1O
Activity [4]: Dose-dependent effect | Activity [1]: Non-toxic | Activity [2]: Non-toxic | Activity [5]: Toxic | Activity [3]: Non-toxic

O=C(/C=C/c1ccc(O)c(O)c1)c1ccc(O)cc1O [BUTEIN]
Activity [1]: Dose-dependent effect | Activity [2]: Dose-dependent effect | Activity [3]: Dose-dependent effect

O=C(/C=C/c1ccc(O)c(O)c1)/C=C/c1ccc(O)c(O)c1
Activity [1]: Dose-dependent effect | Activity [2]: Dose-dependent effect | Activity [3]: Dose-dependent effect

O=C1/C(=C/c2ccc(O)c(O)c2)CCC/C1=C\c1ccc(O)c(O)c1
Activity [1]: Dose-dependent effect | Activity [2]: Dose-dependent effect | Activity [3]: Dose-dependent effect

CCCN1C/C(=C\c2ccc(O)c(O)c2)C(=O)/C(=C/c2ccc(O)c(O)c2)C1
Activity [1]: Dose-dependent effect | Activity [2]: Dose-dependent effect | Activity [3]: Dose-dependent effect
